Results on 1 compound are retold here after ChEMBL document CHEMBL5370613, “Phenyl dialkynylcarbinols, a Bioinspired Series of Synthetic Antitumor Acetylenic Lipids” (J Med Chem, 2023).

The nature of data set [1]: Cmax in female CD-1 mouse at 5 mg/kg, ip measured for 480 mins by LC-MS/MS analysis. The data set is classed as ADME, organism-based. Details: dose 5 mg/kg, time 480 min, route ip. As to conditions: in vivo. Put shortly:
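Female (or male, as per line) CD-1 mice, 3 per time point, given a single 5 mg/kg dose in 10% Kolliphor EL in saline (injections) or water (oral). Blood sampled 5–480 min; plasma extracted with CH₃CN and quantified by LC-MS/MS (ESI+, m/z 251.20) against a calibration curve in extracted plasma; parameters by non-compartmental analysis.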

Data set [2] can be described thus: Volume of distribution in elimination phase in male CD-1 mouse at 5 mg/kg, po measured for 480 mins by LC-MS/MS analysis. The data set is classed as ADME, organism-based. As to conditions: in vivo, read-out: Vz/F. Summed up:
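CD-1 mice (female for all routes, male for IV and PO) were dosed at 5 mg/kg in 10% Kolliphor EL in saline (injections) or water (oral), 3 mice per time point. Blood was taken at 5–480 min, and plasma was extracted with acetonitrile. LC-MS/MS positive ESI, m/z 251.20. Parameters came from non-compartmental analysis with a plasma calibration curve.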

Another data set concerns U2OS. The data set is described as follows: Induction of apoptosis in human U2OS cells assessed as cell shrinkage. The class given is functional, cell-based.

SMILES strings stand for the structures. Calls of active or inactive are those of the source. The rule behind the calls is not given here.

`C#C[C@H](O)C#Cc1ccc(CCCCCCCC)cc1` displayed a Cmax in data set [1] of 1200 nM. Also, the Vd/F in data set [2] turned out to be 97.2 L/kg. Also, the outcome in the data set with U2OS was Active.
